Source: ChEMBL document CHEMBL3525958 (Drug Metab Dispos, 2013)

Legend:
[1] = Activity at human P-glycoprotein expressed in pig LLC-PK1 cells assessed as rate of transport at 5 uM after 90 mins by liquid scintillation counting; format: ADME, cell-based
Summary of the method: (§1)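 Human P-gp-cDNA LLC-PK1 cells and vector-only (mock) cells were cultured on collagen-coated inserts for 7 days. […] Facilitated rate v = IA/(filter area × time), where IA is the net P-gp-dependent pmol transported.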

[2] = Activity at human P-glycoprotein expressed in pig LLC-PK1 cells at 10 uM after 120 mins by liquid scintillation counting; format: ADME, cell-based; conditions: llc-pk1, 2 h
[3] = Activity at human P-glycoprotein expressed in pig LLC-PK1 cells assessed as rate of transport at 100 uM after 90 mins by liquid scintillation counting; format: ADME, cell-based; summary of the method: as §1
[4] = Activity at human P-glycoprotein expressed in pig LLC-PK1 cells at 10 uM after 90 mins by liquid scintillation counting; format: ADME, cell-based
[5] = Activity at human P-glycoprotein expressed in pig LLC-PK1 cells assessed as rate of transport at 10 uM after 60 mins by liquid scintillation counting; format: ADME, cell-based; conditions: llc-pk1, 1 h; summary of the method: as §1
[6] = Activity at human P-glycoprotein expressed in pig LLC-PK1 cells at […] after 90 mins by liquid scintillation counting; format: ADME, cell-based
[7] = Activity at human P-glycoprotein expressed in pig LLC-PK1 cells assessed as rate of transport at […] after 90 mins by liquid scintillation counting; format: ADME, cell-based
[8] = Activity at human P-glycoprotein expressed in pig LLC-PK1 cells at 50 uM after 90 mins by liquid scintillation counting; format: ADME, cell-based
[9] = Activity at human P-glycoprotein expressed in pig LLC-PK1 cells at 5 uM after 90 mins by liquid scintillation counting; format: ADME, cell-based
[10] = Activity at human P-glycoprotein expressed in pig LLC-PK1 cells assessed as rate of transport at 10 uM after 120 mins by liquid scintillation counting; format: ADME, cell-based; conditions: llc-pk1, 2 h; summary of the method: as §1
[11] = Activity at human P-glycoprotein expressed in pig LLC-PK1 cells at 25 uM after 90 mins by liquid scintillation counting; format: ADME, cell-based
[12] = Activity at human P-glycoprotein expressed in pig LLC-PK1 cells assessed as rate of transport at 10 uM after 90 mins by liquid scintillation counting; format: ADME, cell-based; summary of the method: as §1
[13] = Activity at human P-glycoprotein expressed in pig LLC-PK1 cells assessed as rate of transport at 25 uM after 90 mins by liquid scintillation counting; format: ADME, cell-based; summary of the method: as §1
[14] = Activity at human P-glycoprotein expressed in pig LLC-PK1 cells at 100 uM after 90 mins by liquid scintillation counting; format: ADME, cell-based
[15] = Activity at human P-glycoprotein expressed in pig LLC-PK1 cells assessed as rate of transport at 50 uM after 90 mins by liquid scintillation counting; format: ADME, cell-based; summary of the method: as §1
[16] = Activity at human P-glycoprotein expressed in pig LLC-PK1 cells at 10 uM after 60 mins by liquid scintillation counting; format: ADME, cell-based; conditions: llc-pk1, 1 h
[17] = Oral bioavailability in rat; format: ADME, organism-based; conditions: in vivo
[18] = Ratio of AUC in milk to plasma in lactating rat; format: ADME; conditions: female, read-out: Ratio AUC
[19] = Oral bioavailability in dog; format: ADME, organism-based, Canis lupus familiaris; conditions: in vivo
[20] = Oral bioavailability in human; format: ADME, organism-based; conditions: in vivo
[21] = Ratio of Cmax in milk to plasma in lactating rat; format: ADME; conditions: female
[22] = Ratio of drug level in brain to blood in po dosed rat; format: ADME, organism-based
[23] = Apparent permeability from apical to basolateral side of human Caco2 cells at 5 uM by liquid scintillation counting; conditions: Caco-2
BCRP [24] = experiment: Permeability in human Caco2 cells assessed as 11 uM BCRP inhibitor Ko134-mediated inhibition of digoxin at 5 uM by liquid scintillation counting; format: ADME, cell-based; conditions: Caco-2, with Ko134 11 uM
Summary of the method: (§2)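 Caco-2 monolayers (passages 17–40, 13–22 days post-seeding) were used. Bidirectional transport ran for 2 h at 37°C, shaken at 50 rpm, in HBSS/10 mM HEPES pH 7.4. […] Inhibitors were present in both chambers: ketoconazole or cyclosporin A (20 or 50 µM), Ko134 (1 or 11 µM), or probenecid with the 20 µM runs. Results are % inhibition of efflux ratio.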

[25] = Apparent permeability from basolateral to apical side of human Caco2 cells at 5 uM by liquid scintillation counting; conditions: Caco-2
P-gp [26] = experiment: Apparent permeability in human Caco2 cells assessed as 50 uM P-gp inhibitor cyclosporin A-mediated inhibition of digoxin efflux at 5 uM by liquid scintillation counting; format: ADME, cell-based; conditions: Caco-2 cells, with cyclosporin A 50 uM; summary of the method: as §2
P-gp [27] = experiment: Apparent permeability in human Caco2 cells assessed as 50 uM P-gp inhibitor ketoconazole-mediated inhibition of digoxin efflux at 5 uM by liquid scintillation counting; format: ADME, cell-based; conditions: Caco-2 cells, with ketoconazole 50 uM; summary of the method: as §2
P-glycoprotein (human) = experiment: Efflux ratio of apparent permeability from basolateral to apical side over apical to basolateral side in pig LLC-PK1 cells expressing human P-glycoprotein at 5 uM by liquid scintillation counting; format: ADME, cell-based, Sus scrofa
BCRP [28] = experiment: in vitro; conditions: human, Caco-2, with Ko134 11 uM
BCRP [29] = experiment: Efflux ratio of apparent permeability from basolateral to apical side over apical to basolateral side in MDCK2 cells expressing human BCRP at 5 uM by liquid scintillation counting; format: ADME, cell-based, Canis lupus familiaris, MDCK-II; conditions: dog
Summary of the method: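 MDCKII cells, mock or carrying human BCRP cDNA, were cultured 4 days on transwell inserts, with 10 mM sodium butyrate added 24 h before assay. Cells were pre-incubated 10 min in modified Krebs-Henseleit buffer with 5 mM glucose at 37°C. […] Samples were scintillation counted, and efflux ratio = PcB-A/PcA-B.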

COc1ccc(-n2nc(C(N)=O)c3c2C(=O)N(c2ccc(N4CCCC[14C]4=O)cc2)CC3)cc1
Drug transport [1]: 139 pmol/cm2/hr | Intrinsic activity [2]: 294 pmol | Drug transport [3]: 5962 pmol/cm2/hr | Intrinsic activity [4]: 167 pmol | Drug transport [5]: 471 pmol/cm2/hr | Intrinsic activity [6]: 33 pmol | Drug transport [7]: 71 pmol/cm2/hr | Intrinsic activity [8]: 1485 pmol | Intrinsic activity [9]: 64 pmol | Drug transport [10]: 474 pmol/cm2/hr | Intrinsic activity [11]: 548 pmol | Drug transport [12]: 360 pmol/cm2/hr | Drug transport [13]: 1179 pmol/cm2/hr | Intrinsic activity [14]: 2772 pmol | Drug transport [15]: 3194 pmol/cm2/hr | Intrinsic activity [16]: 146 pmol

COc1ccc(-n2nc(C(N)=O)c3c2C(=O)N(c2ccc(N4CCCCC4=O)cc2)CC3)cc1 [APIXABAN]
bioavailability [17]: 30% | Kp [18]: 30 | bioavailability [19]: 70% | bioavailability [20]: 50% | Kp [21]: 8 | Kp [22]: < 0.1

C[C@H]1O[C@@H](O[C@H]2[C@@H](O)C[C@H](O[C@H]3[C@@H](O)C[C@H](O[C@H]4CC[C@@]5(C)[C@H](CC[C@@H]6[C@@H]5C[C@@H](O)[C@]5(C)[C@@H](C7=CC(=O)OC7)CC[C@]65O)C4)O[C@@H]3C)O[C@@H]2C)C[C@H](O)[C@@H]1O [DIGOXIN]
Papp A→B at 5 µM [23]: 2.3 ×10⁻⁶ cm/s | inhibition at 5 µM (BCRP [24]): 50% | Papp B→A at 5 µM [25]: 20.5 ×10⁻⁶ cm/s | inhibition at 5 µM (P-gp [26]): 98% | inhibition at 5 µM (P-gp [27]): 100% | efflux ratio at 5 µM (P-glycoprotein (human)): > 7

O=C1CN(/N=C/c2ccc([N+](=O)[O-])o2)C(=O)N1 [NITROFURANTOIN]
inhibition at 5 µM (BCRP [28]): 78%

COc1cc2nc(N3CCN(C(=O)c4ccco4)CC3)nc(N)c2cc1OC [PRAZOSIN]
efflux ratio at 5 µM (BCRP [29]): 10
